Data taken from ChEMBL document CHEMBL2157880, “Synthesis, antimycobacterial and antibacterial activity of ciprofloxacin derivatives containing a N-substituted benzyl moiety” (2012).
Values after ≈ are worked out from the molar mass of the structure shown.

Key:
Assay type in all cases: functional
[1] = system: Pseudomonas aeruginosa; experiment: Antibacterial activity against Pseudomonas aeruginosa 10-9 after 18 to 24 hrs by NCCLS method
Summary of the method: (§1)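 Standard NCCLS (M100-S11) MIC testing against Gram-positive and Gram-negative strains. Plates were incubated at 35 °C for 18–24 h. The MIC was read as the lowest concentration giving complete inhibition of visible bacterial growth.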

[2] = system: Mycobacterium tuberculosis; experiment: Antimycobacterial activity against Mycobacterium tuberculosis H37Rv ATCC 27294 by microplate alamar blue assay
Summary of the method: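 Microplate Alamar Blue fluorescence assay on strain H37Rv ATCC 27294. MIC was the lowest concentration cutting fluorescence by ≥90% against the mean of replicate bacterium-only controls.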

[3] = system: Enterococcus faecalis; experiment: Antibacterial activity against Enterococcus faecalis 10-5 after 18 to 24 hrs by NCCLS method; summary of the method: as §1
[4] = system: Pseudomonas aeruginosa; experiment: Antibacterial activity against Pseudomonas aeruginosa 10-20 after 18 to 24 hrs by NCCLS method; summary of the method: as §1
[5] = system: Staphylococcus aureus; experiment: Antibacterial activity against Staphylococcus aureus ATCC 2592 after 18 to 24 hrs by NCCLS method; summary of the method: as §1
[6] = system: Enterococcus faecium; experiment: Antibacterial activity against Enterococcus faecium 10-9 after 18 to 24 hrs by NCCLS method; summary of the method: as §1
[7] = system: Escherichia coli; experiment: Antibacterial activity against extended spectrum beta-lactamases producing Escherichia coli 10-2 after 18 to 24 hrs by NCCLS method; summary of the method: as §1
[8] = system: Enterococcus faecalis; experiment: Antibacterial activity against Enterococcus faecalis 10-7 after 18 to 24 hrs by NCCLS method; summary of the method: as §1
[9] = system: Staphylococcus aureus; experiment: Antibacterial activity against methicillin-resistant Staphylococcus aureus 10-11 after 18 to 24 hrs by NCCLS method
Summary of the method: (§2)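 Incubated at 35 °C for 18–24 h under NCCLS (M100-S11) standards. MIC was read as the lowest concentration giving complete inhibition of visible bacterial growth.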

[10] = system: Escherichia coli; experiment: Antibacterial activity against extended spectrum beta-lactamases producing Escherichia coli 10-3 after 18 to 24 hrs by NCCLS method; summary of the method: as §1
[11] = system: Klebsiella pneumoniae; experiment: Antibacterial activity against Klebsiella pneumoniae 10-3 after 18 to 24 hrs by NCCLS method; summary of the method: as §1
[12] = system: Klebsiella pneumoniae; experiment: Antibacterial activity against Klebsiella pneumoniae 10-4 after 18 to 24 hrs by NCCLS method; summary of the method: as §1
[13] = system: Streptococcus pneumoniae; experiment: Antibacterial activity against Streptococcus pneumoniae 10-1 after 18 to 24 hrs by NCCLS method; summary of the method: as §1
[14] = system: Enterococcus faecalis; experiment: Antibacterial activity against Enterococcus faecalis 10-6 after 18 to 24 hrs by NCCLS method; summary of the method: as §1
[15] = system: Pseudomonas aeruginosa; experiment: Antibacterial activity against Pseudomonas aeruginosa 10-12 after 18 to 24 hrs by NCCLS method; summary of the method: as §1
[16] = system: Staphylococcus epidermidis; experiment: Antibacterial activity against methicillin-sensitive Staphylococcus epidermidis 10-11 after 18 to 24 hrs by NCCLS method; summary of the method: as §1
[17] = system: Klebsiella pneumoniae; experiment: Antibacterial activity against extended spectrum beta-lactamases producing Klebsiella pneumoniae 10-1 after 18 to 24 hrs by NCCLS method; summary of the method: as §1
[18] = system: Staphylococcus epidermidis; experiment: Antibacterial activity against methicillin-sensitive Staphylococcus epidermidis 10-15 after 18 to 24 hrs by NCCLS method; summary of the method: as §2
[19] = system: Staphylococcus aureus; experiment: Antibacterial activity against methicillin-resistant Staphylococcus aureus 10-15 after 18 to 24 hrs by NCCLS method; summary of the method: as §2
[20] = system: Klebsiella pneumoniae; experiment: Antibacterial activity against extended spectrum beta-lactamases producing Klebsiella pneumoniae 10-3 after 18 to 24 hrs by NCCLS method; summary of the method: as §1
[21] = system: Klebsiella pneumoniae; experiment: Antibacterial activity against extended spectrum beta-lactamases producing Klebsiella pneumoniae 10-2 after 18 to 24 hrs by NCCLS method; summary of the method: as §1
[22] = system: Escherichia coli; experiment: Antibacterial activity against extended spectrum beta-lactamases producing Escherichia coli 10-4 after 18 to 24 hrs by NCCLS method; summary of the method: as §1
[23] = system: Enterococcus faecium; experiment: Antibacterial activity against Enterococcus faecium 10-6 after 18 to 24 hrs by NCCLS method; summary of the method: as §1
[24] = system: Escherichia coli; experiment: Antibacterial activity against Escherichia coli 10-3 after 18 to 24 hrs by NCCLS method; summary of the method: as §1
[25] = system: Staphylococcus epidermidis; experiment: Antibacterial activity against methicillin-resistant Staphylococcus epidermidis 10-10 after 18 to 24 hrs by NCCLS method; summary of the method: as §2
[26] = system: Staphylococcus aureus; experiment: Antibacterial activity against methicillin-sensitive Staphylococcus aureus 10-14 after 18 to 24 hrs by NCCLS method; summary of the method: as §1
[27] = system: Staphylococcus epidermidis; experiment: Antibacterial activity against methicillin-resistant Staphylococcus epidermidis 10-13 after 18 to 24 hrs by NCCLS method; summary of the method: as §2
[28] = system: Escherichia coli; experiment: Antibacterial activity against Escherichia coli ATCC 25922 after 18 to 24 hrs by NCCLS method; summary of the method: as §1
[29] = system: Pseudomonas aeruginosa; experiment: Antibacterial activity against Pseudomonas aeruginosa 10-18 after 18 to 24 hrs by NCCLS method; summary of the method: as §1
[30] = system: Staphylococcus aureus; experiment: Antibacterial activity against methicillin-sensitive Staphylococcus aureus 10-13 after 18 to 24 hrs by NCCLS method; summary of the method: as §1
[31] = system: Staphylococcus aureus; experiment: Antibacterial activity against methicillin-resistant Staphylococcus aureus 10-13 after 18 to 24 hrs by NCCLS method; summary of the method: as §2
[32] = system: Escherichia coli; experiment: Antibacterial activity against Escherichia coli 10-1 after 18 to 24 hrs by NCCLS method; summary of the method: as §1
[33] = system: Pseudomonas aeruginosa; experiment: Antibacterial activity against Pseudomonas aeruginosa 10-5 after 18 to 24 hrs by NCCLS method; summary of the method: as §1
[34] = system: Escherichia coli; experiment: Antibacterial activity against Escherichia coli 10-2 after 18 to 24 hrs by NCCLS method; summary of the method: as §1
[35] = system: Streptococcus pneumoniae; experiment: Antibacterial activity against Streptococcus pneumoniae 10-6 after 18 to 24 hrs by NCCLS method; summary of the method: as §1
[36] = system: Staphylococcus aureus; experiment: Antibacterial activity against methicillin-sensitive Staphylococcus aureus 10-11 after 18 to 24 hrs by NCCLS method; summary of the method: as §1
[37] = system: Pseudomonas aeruginosa; experiment: Antibacterial activity against Pseudomonas aeruginosa 10-15 after 18 to 24 hrs by NCCLS method; summary of the method: as §1
[38] = system: Klebsiella pneumoniae; experiment: Antibacterial activity against Klebsiella pneumoniae 10-2 after 18 to 24 hrs by NCCLS method; summary of the method: as §1

SMILES | MIC [1] [µg/mL] | MIC [2] [µg/mL] | MIC [3] [µg/mL] | MIC [4] [µg/mL] | MIC [5] [µg/mL] | MIC [6] [µg/mL] | MIC [7] [µg/mL] | MIC [8] [µg/mL] | MIC [9] [µg/mL] | MIC [10] [µg/mL] | MIC [11] [µg/mL] | MIC [12] [µg/mL] | MIC [13] [µg/mL] | MIC [14] [µg/mL] | MIC [15] [µg/mL] | MIC [16] [µg/mL] | MIC [17] [µg/mL] | MIC [18] [µg/mL] | MIC [19] [µg/mL] | MIC [20] [µg/mL] | also measured
COc1ccc(OC)c(CN2CCN(c3cc4c(cc3F)c(=O)c(C(=O)O)cn4C3CC3)CC2)c1 | 16 (≈ 33.2 µM) | > 32 | 16 (≈ 33.2 µM) | 32 (≈ 66.5 µM) | 0.5 (≈ 1.04 µM) | 16 (≈ 33.2 µM) | > 128 | 16 (≈ 33.2 µM) | 32 (≈ 66.5 µM) | > 128 | 16 (≈ 33.2 µM) | > 128 | 8 (≈ 16.6 µM) | 128 (≈ 266 µM) | 8 (≈ 16.6 µM) | 1 (≈ 2.08 µM) | > 128 | 16 (≈ 33.2 µM) | 16 (≈ 33.2 µM) | > 128 | MIC [21]: > 128 µg/mL; MIC [22]: > 128 µg/mL; MIC [23]: 16 µg/mL (≈ 33.2 µM); MIC [24]: 16 µg/mL (≈ 33.2 µM); MIC [25]: 16 µg/mL (≈ 33.2 µM); MIC [26]: 1 µg/mL (≈ 2.08 µM); MIC [27]: 16 µg/mL (≈ 33.2 µM); MIC [28]: 1 µg/mL (≈ 2.08 µM); MIC [29]: 16 µg/mL (≈ 33.2 µM); MIC [30]: 0.5 µg/mL (≈ 1.04 µM); MIC [31]: 32 µg/mL (≈ 66.5 µM); MIC [32]: > 128 µg/mL; MIC [33]: 16 µg/mL (≈ 33.2 µM); MIC [34]: 64 µg/mL (≈ 133 µM); MIC [35]: 64 µg/mL (≈ 133 µM); MIC [36]: 0.5 µg/mL (≈ 1.04 µM); MIC [37]: 16 µg/mL (≈ 33.2 µM); MIC [38]: > 128 µg/mL
COc1cc(CN2CCN(c3cc4c(cc3F)c(=O)c(C(=O)O)cn4C3CC3)CC2)c([N+](=O)[O-])cc1OC | 8 (≈ 15.2 µM) | > 32 | 16 (≈ 30.4 µM) | 4 (≈ 7.6 µM) | 1 (≈ 1.9 µM) | 64 (≈ 122 µM) | > 128 | 16 (≈ 30.4 µM) | 64 (≈ 122 µM) | > 128 | 8 (≈ 15.2 µM) | > 128 | 8 (≈ 15.2 µM) | 128 (≈ 243 µM) | 16 (≈ 30.4 µM) | 2 (≈ 3.8 µM) | > 128 | 16 (≈ 30.4 µM) | 16 (≈ 30.4 µM) | > 128 | MIC [21]: > 128 µg/mL; MIC [22]: > 128 µg/mL; MIC [23]: 8 µg/mL (≈ 15.2 µM); MIC [24]: 8 µg/mL (≈ 15.2 µM); MIC [25]: 16 µg/mL (≈ 30.4 µM); MIC [26]: 1 µg/mL (≈ 1.9 µM); MIC [27]: 16 µg/mL (≈ 30.4 µM); MIC [28]: 2 µg/mL (≈ 3.8 µM); MIC [29]: 8 µg/mL (≈ 15.2 µM); MIC [30]: 2 µg/mL (≈ 3.8 µM); MIC [31]: 64 µg/mL (≈ 122 µM); MIC [32]: > 128 µg/mL; MIC [33]: 8 µg/mL (≈ 15.2 µM); MIC [34]: 8 µg/mL (≈ 15.2 µM); MIC [35]: 128 µg/mL (≈ 243 µM); MIC [36]: 1 µg/mL (≈ 1.9 µM); MIC [37]: 8 µg/mL (≈ 15.2 µM); MIC [38]: > 128 µg/mL
O=C(O)c1cn(C2CC2)c2cc(N3CCN(Cc4cc5c(cc4[N+](=O)[O-])OCO5)CC3)c(F)cc2c1=O | 1 (≈ 1.96 µM) | 2 (≈ 3.92 µM) | 32 (≈ 62.7 µM) | 4 (≈ 7.84 µM) | 0.5 (≈ 0.979 µM) | 16 (≈ 31.3 µM) | > 128 | 32 (≈ 62.7 µM) | 32 (≈ 62.7 µM) | > 128 | 2 (≈ 3.92 µM) | > 128 | 2 (≈ 3.92 µM) | 64 (≈ 125 µM) | 1 (≈ 1.96 µM) | 1 (≈ 1.96 µM) | > 128 | 16 (≈ 31.3 µM) | 32 (≈ 62.7 µM) | > 128 | MIC [21]: > 128 µg/mL; MIC [22]: 8 µg/mL (≈ 15.7 µM); MIC [23]: 2 µg/mL (≈ 3.92 µM); MIC [24]: 8 µg/mL (≈ 15.7 µM); MIC [25]: 16 µg/mL (≈ 31.3 µM); MIC [26]: 1 µg/mL (≈ 1.96 µM); MIC [27]: 32 µg/mL (≈ 62.7 µM); MIC [28]: 0.125 µg/mL (≈ 0.245 µM); MIC [29]: 2 µg/mL (≈ 3.92 µM); MIC [30]: 1 µg/mL (≈ 1.96 µM); MIC [31]: 32 µg/mL (≈ 62.7 µM); MIC [32]: 32 µg/mL (≈ 62.7 µM); MIC [33]: 1 µg/mL (≈ 1.96 µM); MIC [34]: 1 µg/mL (≈ 1.96 µM); MIC [35]: 16 µg/mL (≈ 31.3 µM); MIC [36]: 0.5 µg/mL (≈ 0.979 µM); MIC [37]: 0.5 µg/mL (≈ 0.979 µM); MIC [38]: 64 µg/mL (≈ 125 µM)
